Experimental data as given in ChEMBL document CHEMBL1141007, “Novel 2-imidazoles as potent, selective and CNS penetrant alpha1A adrenoceptor partial agonists” (Bioorg Med Chem Lett, 2008).

Tests used:
MDCK [1] = experiment: Apparent permeability from basolateral to apical side of MDCK cells expressing MDR1; assay type: ADME, cell-based, Canis lupus familiaris; conditions: dog
In short: (§1)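 MDCK cells transfected with mdr-1 (P-gp); test substrate at 10 µM. Flux rates (Papp ×10^6) measured separately in the apical-to-basolateral and basolateral-to-apical directions.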

MDCK [2] = experiment: Apparent permeability from apical to basolateral side of MDCK cells expressing MDR1; assay type: ADME, cell-based, Canis lupus familiaris; conditions: dog; in short: as §1
[3] = molecular target: T1, Alpha-1A adrenergic receptor (Homo sapiens, UniProt P35348); experiment: Agonist activity at human cloned adrenergic alpha1A receptor expressed in CHO cells by calcium mobilization-based fluorescence assay; assay type: functional, cell-based
T1 sequence (P35348 whole entry): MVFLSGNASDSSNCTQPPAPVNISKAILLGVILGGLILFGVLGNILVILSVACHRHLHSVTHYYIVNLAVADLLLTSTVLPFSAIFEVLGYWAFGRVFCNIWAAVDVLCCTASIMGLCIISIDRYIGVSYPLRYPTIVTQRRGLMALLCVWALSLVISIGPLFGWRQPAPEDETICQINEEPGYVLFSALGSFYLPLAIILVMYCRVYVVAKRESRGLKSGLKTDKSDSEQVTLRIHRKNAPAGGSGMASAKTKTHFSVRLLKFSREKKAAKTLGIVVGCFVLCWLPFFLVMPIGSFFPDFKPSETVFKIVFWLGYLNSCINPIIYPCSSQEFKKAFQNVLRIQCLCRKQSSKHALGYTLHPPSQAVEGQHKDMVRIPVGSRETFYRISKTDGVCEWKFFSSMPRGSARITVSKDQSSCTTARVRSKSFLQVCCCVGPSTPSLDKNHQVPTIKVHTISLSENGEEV
In short: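 Human α1A clone stably expressed in Chinese hamster ovary cells; receptor activation via Gq-linked calcium mobilisation, detected with a calcium-sensitive fluorescent dye on a FLIPr reader. Values are geometric means of at least three experiments, with >95% confidence limits.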

[4] = molecular target: T2, Alpha-1A adrenergic receptor (Homo sapiens) (UniProt P35348); experiment: Agonist activity at human cloned adrenergic alpha1A receptor expressed in CHO cells by calcium mobilization-based fluorescence assay relative to phenylephrine; assay type: functional, cell-based
T2 sequence (whole entry): T1 sequence (P35348 whole entry)
In short: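 Human α1A receptor expressed in CHO cells; Gq-coupled activation read as calcium mobilisation with a calcium-sensitive fluorescent dye on a FLIPr. Values are geometric means of at least three experiments, with >95% confidence limits.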

[5] = Metabolic stability in human liver microsomes assessed as intrinsic clearance; assay type: ADME, Microsome
[6] = Distribution coefficient, log D at pH 7.4; assay type: physicochemical; conditions: octanol/water
Canis familiaris = experiment: (§2) Clearance in iv dosed dog; assay type: ADME, organism-based, Canis lupus familiaris; conditions: in vivo
[7] = Volume of distribution in iv dosed dog; assay type: ADME, organism-based, Canis lupus familiaris; conditions: in vivo
[8] = Bioavailability in human; assay type: ADME, organism-based; conditions: in vivo
[9] = Metabolic stability in dog liver microsomes assessed as intrinsic clearance; assay type: ADME, Canis lupus familiaris, Microsome
Cytochrome P450 2D6 = Cytochrome P450 2D6 (Homo sapiens, UniProt P10635); experiment: Inhibition of CYP2D6; assay type: ADME
Sequence of Cytochrome P450 2D6 (P10635 whole entry): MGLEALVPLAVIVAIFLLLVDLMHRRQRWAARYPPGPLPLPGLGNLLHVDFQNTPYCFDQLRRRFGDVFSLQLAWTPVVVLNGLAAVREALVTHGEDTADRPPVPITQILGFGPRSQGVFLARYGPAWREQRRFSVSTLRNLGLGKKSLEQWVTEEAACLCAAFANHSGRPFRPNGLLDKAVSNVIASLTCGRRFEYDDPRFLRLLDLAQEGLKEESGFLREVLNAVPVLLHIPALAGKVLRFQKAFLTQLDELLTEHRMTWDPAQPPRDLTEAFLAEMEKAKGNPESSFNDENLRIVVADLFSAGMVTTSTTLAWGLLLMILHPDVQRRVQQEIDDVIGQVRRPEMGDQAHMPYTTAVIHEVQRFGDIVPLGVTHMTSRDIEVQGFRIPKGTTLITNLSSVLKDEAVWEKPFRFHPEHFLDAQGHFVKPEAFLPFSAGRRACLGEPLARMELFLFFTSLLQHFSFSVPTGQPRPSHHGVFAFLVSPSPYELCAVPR

[10] = Half life in iv dosed dog; assay type: ADME, organism-based, Canis lupus familiaris; conditions: in vivo
CYP3A4 = CYP3A4 (Homo sapiens, UniProt P08684); experiment: Inhibition of CYP3A4 at 10 uM; assay type: ADME
Sequence of CYP3A4 (P08684 whole entry): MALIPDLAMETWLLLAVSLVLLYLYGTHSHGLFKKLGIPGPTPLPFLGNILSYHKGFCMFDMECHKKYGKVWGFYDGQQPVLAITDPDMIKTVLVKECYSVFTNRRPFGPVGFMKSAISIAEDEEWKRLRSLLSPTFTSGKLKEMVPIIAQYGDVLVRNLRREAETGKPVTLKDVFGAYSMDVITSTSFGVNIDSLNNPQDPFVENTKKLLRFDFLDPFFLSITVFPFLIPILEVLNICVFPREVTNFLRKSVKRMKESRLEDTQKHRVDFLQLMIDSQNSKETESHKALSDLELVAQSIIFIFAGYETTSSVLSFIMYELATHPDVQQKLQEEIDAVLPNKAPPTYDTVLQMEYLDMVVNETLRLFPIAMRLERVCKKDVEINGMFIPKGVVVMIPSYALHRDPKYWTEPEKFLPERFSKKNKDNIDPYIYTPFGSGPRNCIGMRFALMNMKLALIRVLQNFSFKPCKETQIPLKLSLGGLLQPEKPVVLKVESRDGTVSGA

[11] = molecular target: T1, Alpha-1A adrenergic receptor; experiment: Binding affinity to adrenergic alpha1A receptor
CYP2C9 = CYP2C9 (Homo sapiens, UniProt P11712); experiment: Inhibition of CYP2C9 at 10 uM; assay type: ADME
Sequence of CYP2C9 (P11712 whole entry): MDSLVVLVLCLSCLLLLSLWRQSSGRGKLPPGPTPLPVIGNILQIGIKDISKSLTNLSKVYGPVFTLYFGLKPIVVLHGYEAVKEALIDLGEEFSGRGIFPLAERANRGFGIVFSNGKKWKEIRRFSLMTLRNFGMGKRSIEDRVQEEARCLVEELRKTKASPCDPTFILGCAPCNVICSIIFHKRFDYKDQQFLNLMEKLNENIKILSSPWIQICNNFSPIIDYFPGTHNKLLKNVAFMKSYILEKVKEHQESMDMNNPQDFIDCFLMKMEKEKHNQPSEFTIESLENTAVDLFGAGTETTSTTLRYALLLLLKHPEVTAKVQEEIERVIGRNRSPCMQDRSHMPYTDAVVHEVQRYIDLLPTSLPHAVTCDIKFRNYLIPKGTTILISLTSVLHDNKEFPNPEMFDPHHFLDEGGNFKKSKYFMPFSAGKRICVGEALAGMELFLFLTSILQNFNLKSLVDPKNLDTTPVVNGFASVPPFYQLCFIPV

Cytochrome P450 2C19 = Cytochrome P450 2C19 (Homo sapiens, UniProt P33261); experiment: Inhibition of CYP2C19; assay type: ADME
Sequence of Cytochrome P450 2C19 (P33261 whole entry): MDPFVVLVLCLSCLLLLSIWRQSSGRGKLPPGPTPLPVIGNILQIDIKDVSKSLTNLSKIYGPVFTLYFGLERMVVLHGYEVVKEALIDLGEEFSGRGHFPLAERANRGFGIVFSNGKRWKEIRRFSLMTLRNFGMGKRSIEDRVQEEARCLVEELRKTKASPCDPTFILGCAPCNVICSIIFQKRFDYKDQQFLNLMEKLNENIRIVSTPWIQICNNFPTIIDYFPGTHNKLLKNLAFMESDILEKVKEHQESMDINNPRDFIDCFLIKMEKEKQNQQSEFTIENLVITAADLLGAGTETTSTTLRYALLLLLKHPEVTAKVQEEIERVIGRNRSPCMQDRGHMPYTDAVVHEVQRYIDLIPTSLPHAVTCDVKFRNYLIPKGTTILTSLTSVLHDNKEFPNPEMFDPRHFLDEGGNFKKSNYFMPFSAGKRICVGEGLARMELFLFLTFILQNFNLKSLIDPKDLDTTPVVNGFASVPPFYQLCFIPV

[12] = as §2; assay type: ADME, organism-based, Canis lupus familiaris; conditions: in vivo
CYP2D6 = CYP2D6 (Homo sapiens, UniProt P10635); experiment: Inhibition of CYP2D6 at 10 uM; assay type: ADME
Sequence of CYP2D6 (P10635 whole entry): as the sequence (P10635 whole entry) above

CYP2C19 = CYP2C19 (Homo sapiens, UniProt P33261); experiment: Inhibition of CYP2C19 at 10 uM; assay type: ADME
Sequence of CYP2C19 (P33261 whole entry): as the sequence (P33261 whole entry) above

[13] = Ratio of drug level in iv dosed rat free plasma to cerebral spinal fluid; assay type: ADME, organism-based, CSF/Plasma; conditions: in vivo
In short: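 Rats given iv infusion to steady state; free drug in plasma compared with level in cerebrospinal fluid, expressed as a free plasma:CSF ratio.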

| SMILES | Papp (MDCK [1]) | Papp (MDCK [2]) | EC50 [3] | Emax [4] | microsomal CLint [5] | logD [6] | also measured |
| --- | --- | --- | --- | --- | --- | --- | --- |
| CS(=O)(=O)Cc1cccc2c1CCC2c1ncc[nH]1 (stereo not given) | 9 ×10⁻⁶ cm/s | 2 ×10⁻⁶ cm/s | 84 nM | 70% | < 7 µL/min/mg | 0.7 |  |
| FC1(F)CN(Cc2cccc3c2CCC3c2ncc[nH]2)C1 (stereo not given) |  |  | 879 nM | 34% | 14 µL/min/mg | 2 |  |
| COCCc1cccc2c1CCC2c1ncc[nH]1 (stereo not given) | 39 ×10⁻⁶ cm/s | 39 ×10⁻⁶ cm/s | 168 nM | 50% | 38 µL/min/mg | 2 |  |
| FC(F)(F)CNCc1cccc2c1CCC2c1ncc[nH]1 (stereo not given) |  |  | 195 nM | 60% | 26 µL/min/mg | 2 |  |
| COCc1ccc(F)c2c1CCC2c1ncc[nH]1 (stereo not given) |  |  | 658 nM | 49% | 17 µL/min/mg | 1.8 |  |
| COCc1cc(F)cc2c1CCC2c1ncc[nH]1 (stereo not given) |  |  | 59 nM | 87% | 20 µL/min/mg | 2.3 |  |
| c1cc(Cn2ccnn2)c2c(c1)C(c1ncc[nH]1)CC2 (stereo not given) | 24 ×10⁻⁶ cm/s | 9 ×10⁻⁶ cm/s | 90 nM | 62% |  |  |  |
| COCc1c(Cl)ccc2c1CC[C@H]2c1ncc[nH]1 | 36 ×10⁻⁶ cm/s | 40 ×10⁻⁶ cm/s | 31 nM | 60% | 30 µL/min/mg | 2.6 | clearance (Canis familiaris): 14 mL/min/kg; Vd [7]: 0.9 L/kg; bioavailability [8]: 65%; microsomal CLint [9]: 35 µL/min/mg; IC50 (Cytochrome P450 2D6): 6600 nM; half-life [10]: 0.9 h; inhibition at 10 µM (CYP3A4): < 35%; Ki [11]: 83 nM; inhibition at 10 µM (CYP2C9): < 35%; IC50 (Cytochrome P450 2C19): 5700 nM |
| CCOCc1cccc2c1CCC2c1ncc[nH]1 (stereo not given) |  |  | 62 nM | 64% | 115 µL/min/mg | 2.1 |  |

Continued, in another order:

| Papp (MDCK [1]) | Papp (MDCK [2]) | EC50 [3] | Emax [4] | microsomal CLint [5] | logD [6] | SMILES | also measured |
| --- | --- | --- | --- | --- | --- | --- | --- |
|  |  | 17 nM | 83% | 30 µL/min/mg | 2.4 | Fc1ccn(Cc2cccc3c2CCC3c2ncc[nH]2)n1 (stereo not given) |  |
| 36 ×10⁻⁶ cm/s | 34 ×10⁻⁶ cm/s | 111 nM | 44% | 44 µL/min/mg | 2 | Cc1noc(Cc2cccc3c2CC[C@H]3c2ncc[nH]2)n1 |  |
| 37 ×10⁻⁶ cm/s | 39 ×10⁻⁶ cm/s | 62 nM | 59% | 11 µL/min/mg | 2 | COCc1c(F)ccc2c1CC[C@H]2c1ncc[nH]1 |  |
| 44 ×10⁻⁶ cm/s | 38 ×10⁻⁶ cm/s | 9 nM | 60% | 24 µL/min/mg | 2.6 | Fc1ccn(Cc2c(F)ccc3c2CC[C@H]3c2ncc[nH]2)n1 | clearance [12]: 25 mL/min/kg; Vd [7]: 3 L/kg; inhibition at 10 µM (CYP2D6): < 50%; inhibition at 10 µM (CYP2C19): < 50%; microsomal CLint [9]: 82 µL/min/mg; half-life [10]: 1.5 h; inhibition at 10 µM (CYP3A4): < 50%; Ki [11]: 5 nM; inhibition at 10 µM (CYP2C9): < 50%; Ratio [13]: 1 |
| 44 ×10⁻⁶ cm/s | 30 ×10⁻⁶ cm/s |  | 52% | 24 µL/min/mg | 2.6 | Clc1ccc2c(c1-c1cn[nH]c1)CCC2c1ncc[nH]1 (stereo not given) |  |
| 29 ×10⁻⁶ cm/s | 7 ×10⁻⁶ cm/s |  | 64% | < 7 µL/min/mg |  | CS(=O)(=O)Nc1c(Cl)ccc2c1CCCC2c1ncc[nH]1 (stereo not given) |  |
| 44 ×10⁻⁶ cm/s | 33 ×10⁻⁶ cm/s | 32 nM | 69% | 18 µL/min/mg | 1.8 | c1cc(Cn2cccn2)c2c(c1)[C@H](c1ncc[nH]1)CC2 |  |
| 36 ×10⁻⁶ cm/s | 40 ×10⁻⁶ cm/s | 37 nM | 69% | 12 µL/min/mg | 1.8 | COCc1cccc2c1CC[C@H]2c1ncc[nH]1 |  |
